# Tests used:
# [1] = molecular target: T1, Muscarinic acetylcholine receptor M2 (Homo sapiens) (UniProt P08172); assay: Binding affinity to human muscarinic M2 receptor expressed in CHO-K9 cells assessed as dissociation rate constant at 22 +/- 1 degree C preincubated for 180 mins followed by atropine addition by flow cytometric saturation binding study; format: cell-based
# T1 sequence (whole entry): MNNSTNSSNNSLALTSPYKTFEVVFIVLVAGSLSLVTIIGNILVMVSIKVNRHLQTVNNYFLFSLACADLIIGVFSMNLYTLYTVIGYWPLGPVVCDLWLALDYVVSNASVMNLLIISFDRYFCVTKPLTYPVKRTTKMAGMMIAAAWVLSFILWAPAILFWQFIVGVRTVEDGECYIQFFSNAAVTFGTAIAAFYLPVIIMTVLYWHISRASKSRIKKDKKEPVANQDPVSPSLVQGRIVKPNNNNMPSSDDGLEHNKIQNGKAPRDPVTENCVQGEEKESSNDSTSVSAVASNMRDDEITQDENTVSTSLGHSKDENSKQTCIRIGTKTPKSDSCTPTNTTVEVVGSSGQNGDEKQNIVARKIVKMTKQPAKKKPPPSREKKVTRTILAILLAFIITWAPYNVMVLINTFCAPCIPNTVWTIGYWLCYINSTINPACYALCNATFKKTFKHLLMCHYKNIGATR
# How it was run: (§1)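 Dissociation followed by flow cytometry at 22 °C over 9 h. koff from three-parameter incomplete monophasic decline fit; three or four experiments in duplicate.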
# [2] = molecular target: T1, Muscarinic acetylcholine receptor M2 (Homo sapiens); assay: Binding affinity to human muscarinic M2 receptor expressed in CHO-K9 cells assessed as dissociation rate constant at 22 +/- 1 degree C preincubated for 110 mins followed by atropine addition by flow cytometric saturation binding study; format: cell-based; how it was run: as §1
SMILES,K [1] [min⁻¹],K [2] [min⁻¹]
CC1(C)C(/C=C/C=C/C=C2/N(CCCCCC(=O)NCCN3CCN(CCCCC4CCN(CC(=O)N5c6ccccc6NC(=O)c6ccccc65)CC4)CC3)c3ccc(S(=O)(=O)O)cc3C2(C)C)=[N+](CCCCS(=O)(=O)[O-])c2ccccc21.O=C(O)C(F)(F)F.O=C(O)C(F)(F)F,0.0045,–
CC1(C)C(/C=C/C=C/C=C2/N(CCCCCC(=O)NCc3cc(C(=O)NCCNC(=O)CCc4cn(CCCCC5CCN(CC(=O)N6c7ccccc7NC(=O)c7ccccc76)CC5)cn4)cc(C(=O)NCCNC(=O)CCc4cn(CCCCC5CCN(CC(=O)N6c7ccccc7NC(=O)c7ccccc76)CC5)cn4)c3)c3ccc(S(=O)(=O)O)cc3C2(C)C)=[N+](CCCCS(=O)(=O)[O-])c2ccccc21.O=C(O)C(F)(F)F.O=C(O)C(F)(F)F.O=C(O)C(F)(F)F,–,0.0031

# Reference: ChEMBL document CHEMBL4602702, “Red-Emitting Dibenzodiazepinone Derivatives as Fluorescent Dualsteric Probes for the Muscarinic Acetylcholine M2 Receptor” (J Med Chem, 2020)
